Article PMC5204206 (ACS Omega, 2016)
Like-named read-outs stand apart in the source and are kept apart here.

What was measured:
streptavidin (SA) [1] = target: T1, streptavidin (SA) (Streptomyces avidinii, UniProt P22629); assay: Competition binding
[2] = cited from earlier work
streptavidin (SA) [3] = target: T1, streptavidin (SA); assay: Direct binding to SA quantified by Trp-FRET
Outline: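 Tryptophan excited at 295 nm, emission read at 460 nm, averaged over three readings. SA-alone and free-probe signals subtracted, then corrected by quenching ratio (Iad = IFRET/Qr). Plotted against SA monomer concentration; one-site specific binding fit, triplicate.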

streptavidin (SA) [4] = target: T1, streptavidin (SA); assay: Isothermal titration calorimetry; format: binding
streptavidin (SA) [5] = target: T1, streptavidin (SA); assay: Binding to SA by quenching or enhancement of PB fluorescence
Outline: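 Streptavidin at varied concentrations (spanning at least 20–80% complexation) incubated 1 h at room temperature with shaking in PBS pH 7.4 with fixed PB-linked probe (5 or 25 nM). Ex 400 nm, em 460 nm. SA-alone background subtracted. Change in fluorescence normalized and plotted against SA monomer concentration; one-site specific binding fit, triplicate. For one probe, the three highest SA concentrations (64–256 nM) were excluded.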

streptavidin (SA) [6] = target: T1, streptavidin (SA); assay: Comparison of Trp-FRET acceptors; conditions: for FF (FRET fold effect): FF = Iad/Ia; for Iad (intensity of FRET acceptor, sensitivity): acceptor 100 nM bound to SA 400 nM, Ex. 295 nm, at Em. λmax, normalized to Id; for Fold less sensitive than PB (12) as Trp-FRET acceptor / E (efficiency of FRET with tryptophan): bound to SA; for E (efficiency of FRET with tryptophan): E = 1 – Ida/Id
Outline: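 Biotin-linked fluorophore acceptors (100 nM) bound to streptavidin (400 nM, as monomer) in PBS pH 7.4. Tryptophan excited at 295 nm; acceptor intensity (Iad) read at its emission λmax and normalized to donor intensity (Id). FRET efficiency E = 1 − Ida/Id; fold effect FF = Iad/Ia.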

[7] = Photophysical properties of probes in PBS; format: physicochemical; conditions: for ε (molar extinction coefficient): PBS (0.5% DMSO), at absorbance λmax; for Fold by which PB-derived probe 12 is brighter than this probe: aqueous PBS (pH 7.4)
Outline: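 ε: Beer's-law plots of absorbance at λmax vs concentration in PBS (0.5% DMSO), 1 cm path; least-squares fit through zero. Spectra: 32 µM for absorbance, 50 nM for emission, excited at λmax. Φ by Williams' method: excitation 396 nm, integrated emission 415–700 nm at 5–160 nM, plotted against absorbance extrapolated from higher concentrations; coumarin 102 standard (Φ = 0.66 in water).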

| Ki (streptavidin (SA) [1]) | Kd (streptavidin (SA) [4]) | FF (FRET fold effect) (streptavidin (SA) [6]) | Iad (intensity of FRET acceptor, sensitivity) (streptavidin (SA) [6]) | E (efficiency of FRET with tryptophan) (streptavidin (SA) [6]) | ε (molar extinction coefficient) [7] | Compound | also measured |
| --- | --- | --- | --- | --- | --- | --- | --- |
| 693 ± 91 nM | – | – | – | – | – | COC(=O)CCCCC[C@H]1NC(=S)N[C@H]1C [compound 21, Methyl 6-((4R,5S)-5-methyl-2-thioxoimidazolidin-4-yl)hexanoate] | – |
| – | – | – | – | – | – | O=C(O)c1cc2cc(F)c(O)c(F)c2oc1=O [PB, 6,8-Difluoro-7-hydroxy-2-oxo-2H-chromene-3-carboxylic Acid, reference compound] | ε (molar extinction coefficient) [2]: 29 500 M^–1 cm^–1 |
| – | 12 ± 4 nM | – | – | – | – | O=C(CCCC[C@@H]1SC[C@@H]2NC(=S)N[C@@H]21)NCCNC(=O)c1cc2cc(F)c(O)c(F)c2oc1=O [compound 17, 6,8-Difluoro-7-hydroxy-2-oxo-N-(2-(5-((3aS,4S,6aR)-2-thioxohexahydro-1H-thieno[3,4-d]imidazol-4-yl)pentanamido)ethyl)-2H-chromene-3-carboxamide] | Kd (streptavidin (SA) [3]): 11 ± 2 nM; Change of fluorescence of PB-linked ligand on binding to SA (streptavidin (SA) [5]): partially quenched |
| – | – | 8.0 | 0.6 | 0.35 | 11 600 M^–^1cm^–^1 | CN(C)c1ccc2c(CC(=O)NCCNC(=O)CCCC[C@@H]3SC[C@@H]4NC(=O)N[C@@H]43)cc(=O)oc2c1 [compound 15, N-(2-(2-(7-(Dimethylamino)-2-oxo-2H-chromen-4-yl)acetamido)ethyl)-5-((3aS,4S,6aR)-2-oxohexahydro-1H-thieno[3,4-d]imidazol-4-yl)pentanamide] | Fold less sensitive than PB (12) as Trp-FRET acceptor (streptavidin (SA) [6]; compared with 12): 6 fold; Fold by which PB-derived probe 12 is brighter than this probe [7]: ~17 fold; Φf (quantum yield) [2]: 0.06[6] |
| – | – | – | – | – | – | O=C(O)CCCC[C@@H]1SC[C@@H]2NC(=O)N[C@@H]21 [biotin, reference compound] | Effect of competitor on FRET from 12 bound to SA (streptavidin (SA) [6]; biotin 10 μM, 12 100 nM, SA monomer 400 nM): blocked FRET |
| – | 125 ± 45 nM | – | – | – | – | C[C@@H]1NC(=S)N[C@@H]1CCCCCC(=O)NCCNC(=O)c1cc2cc(F)c(O)c(F)c2oc1=O [compound 18, 6,8-Difluoro-7-hydroxy-N-(2-(6-((4R,5S)-5-methyl-2-thioxoimidazolidin-4-yl)hexanamido)ethyl)-2-oxo-2H-chromene-3-carboxamide] | Kd (streptavidin (SA) [3]): 145 ± 19 nM; Change of fluorescence of PB-linked ligand on binding to SA (streptavidin (SA) [5]): enhanced |
| – | – | 19.2 | 3.3 | 0.40 | 24 200 M^–^1cm^–^1 | O=C(CCCC[C@@H]1SC[C@@H]2NC(=O)N[C@@H]21)NCCNC(=O)c1cc2cc(F)c(O)c(F)c2oc1=O [compound 12, 6,8-Difluoro-7-hydroxy-2-oxo-N-(2-(5-((3aS,4S,6aR)-2-oxohexahydro-1H-thieno[3,4-d]imidazol-4-yl)pentanamido)ethyl)-2H-chromene-3-carboxamide] | Φf (quantum yield) ([7]; PBS, relative to coumarin 102): 0.74 |
| 1350 ± 180 nM | 1550 ± 270 nM | – | – | – | – | C[C@@H]1NC(=S)N[C@@H]1CCCCCC(=O)O [compound 20, 6-((4R,5S)-5-Methyl-2-thioxoimidazolidin-4-yl)hexanoic Acid] | – |
| – | – | 4.8 | 2.2 | 0.21 | 7800 M^–^1cm^–^1 | O=C(CCCC[C@@H]1SC[C@@H]2NC(=O)N[C@@H]21)NCCNC(=O)Cc1cc(=O)oc2cc(O)ccc12 [compound 14, N-(2-(2-(7-Hydroxy-2-oxo-2H-chromen-4-yl)acetamido)ethyl)-5-((3aS,4S,6aR)-2-oxohexahydro-1H-thieno[3,4-d]imidazol-4-yl)pentanamide] | Fold less sensitive than PB (12) as Trp-FRET acceptor (streptavidin (SA) [6]; compared with 12): 1.5 fold; Reduction of FRET fold effect (FF), factor (streptavidin (SA) [6]; compared with 12, due to increased excitation at 295 nm): 4; Fold by which PB-derived probe 12 is brighter than this probe [7]: ~3 fold; Φf (quantum yield) [2]: 0.47[6] |
| 188 ± 25 nM | – | – | – | – | – | C[C@@H]1NC(=S)NC1CCCCCC(=O)OCc1ccccc1 (stereo partly drawn) [compound 22, Benzyl 6-((5S)-5-methyl-2-thioxoimidazolidin-4-yl)hexanoate] | – |
